# Results gathered from unrelated publications.
# Target: Calcium/calmodulin-dependent protein kinase type 1 (CAMK1, Homo sapiens, UniProt Q14012)
Compound,observed,technique,concentration,remaining binding [%]
O=C(NCC1CCOCC1)c1n[nH]cc1NC(=O)c1c(F)cccc1F,binding,competition with immobilised ligand,1 µM,88
N[C@H]1CCN(c2nccc(-c3cnn4ncccc34)n2)C1,binding,,1 µM,88
COc1ccc2c(c1)O[C@H](c1ccc(OC)c(OC)c1)C[C@@H]2NC(=O)C1(c2ccc3c(c2)OC(F)(F)O3)CC1,cell-free assay,competition with immobilised ligand,1 µM,100
CN(CCCC(F)(F)F)c1nccc(-c2cnn3ncccc23)n1,binding,,1 µM,76
CC(=O)N1CCC(c2ccc(C(=O)NC(=N)N)cc2C(F)(F)F)CC1,cell-free assay,competition with immobilised ligand,1 µM,100
O=C(c1ccc(Nc2ncc(Cl)c(-c3cc4ccccc4s3)n2)cc1)N1CCC(N2CCCC2)CC1,binding,competition with immobilised ligand,1 µM,58
C[C@@H](c1cccc(C#N)c1)n1cc(Cl)cc(C(N)=O)c1=N,cell-free assay,competition with immobilised ligand,1 µM,100
COc1cnc(Nc2cccc(S(N)(=O)=O)c2)nc1N1CCN(c2ccccc2)CC1,binding,competition with immobilised ligand,1 µM,100
CCN1CCN(Cc2ccc(C(=O)Nc3ccc(C)c(Oc4ccc5c(c4)CC(=O)N5)c3)cc2C(F)(F)F)CC1,binding,competition with immobilised ligand,1 µM,100
O=C1NC(c2ccccn2)Sc2ccccc21 (stereo not drawn),cell-free assay,competition with immobilised ligand,1 µM,91
O=C(NCCCN1CCOCC1)c1ccc(Nc2ncc(Cl)c(-c3ccc(Cl)s3)n2)cc1,binding,competition with immobilised ligand,1 µM,78
CN([C@@H]1CCc2c(CC(=O)O)c3ccccc3n2C1)S(=O)(=O)c1ccc(F)cc1,cell-free assay,competition with immobilised ligand,1 µM,100
Cc1cnn2ncc(-c3ccnc(N(C)C)n3)c2c1,binding,,1 µM,92
O=C(NC[C@@H]1[C@H]2CN(C(=O)OCc3cc(C(F)(F)F)cc(C(F)(F)F)c3)C[C@@H]12)c1ccc2[nH]nnc2c1,cell-free assay,competition with immobilised ligand,1 µM,77
Nc1ncc2c(n1)-c1c([nH]c3ccc(C#CC4CC4)cc13)CCCC2,binding,competition with immobilised ligand,1 µM,100
CN(c1nccc(-c2cnn3ncccc23)n1)C1CC1,binding,,1 µM,82
COc1cnc(Nc2cccc(S(N)(=O)=O)c2)nc1N1CCN(c2ccccc2)C(=O)C1,binding,competition with immobilised ligand,1 µM,100
CN(C)c1nccc(-c2cnc3ncccn23)n1,binding,,1 µM,68
c1cncc(-c2cccc(Nc3nccc(NC4CCCCC4)n3)c2)c1,binding,competition with immobilised ligand,10 µM,53
CN(C)c1ncc(F)c(-c2cnn3ncccc23)n1,binding,,1 µM,86
Cc1cnc(Nc2ccc(C(=O)N3CCC(N4CCCC4)CC3)cc2)nc1-c1cc2ccccc2s1,binding,competition with immobilised ligand,1 µM,30
